Data: ChEMBL document CHEMBL4251703, “Linker Variation and Structure-Activity Relationship Analyses of Carboxylic Acid-based Small Molecule STAT3 Inhibitors” (ACS Med Chem Lett, 2018)
In brackets after ≈: the same amount, converted by molar mass. Activity calls are given as the source filed them. The calls are words filed in the database; no cut-off is given here.

Columns and labels:
[1] = Solubility of the compound in simulated intestinal fluid at pH 6.8; assay type: physicochemical
How it was run: (§1)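 Aqueous solubility was determined in pH 7.4 PBS and in pH 6.8 buffered simulated intestinal fluid, reported in μg/mL.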

[2] = target: Signal transducer and activator of transcription 3 (Homo sapiens) (UniProt P40763); assay: Inhibition of STAT3 DNA binding activity in human MDA-MB-468 nuclear extract at 5 uM after 24 hrs by electrophoretic mobility shift assay
How it was run: (§2)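 MDA-MB-468 cells received 5 μM compound for 3 or 24 h. STAT3 DNA-binding in nuclear extracts of equal total protein was then analysed by EMSA.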

[3] = target: Signal transducer and activator of transcription 3 (Homo sapiens) (UniProt P40763); assay: Inhibition of STAT3 in human MDA-MB-231 cells assessed as reduction in p-STAT3(Y705) level at 10 uM after 1 hr by immunoblot analysis; assay type: cell-based
[4] = target: Tyrosine-protein kinase JAK2 (Homo sapiens) (UniProt O60674); assay: Inhibition of JAK2 phosphorylation in human MDA-MB-231 cells at 5 uM after 24 hrs by immunoblot analysis; assay type: cell-based
[5] = target: Proto-oncogene tyrosine-protein kinase Src (Homo sapiens) (UniProt P12931); assay: Inhibition of SRC phosphorylation in human MDA-MB-231 cells at 5 uM after 24 hrs by immunoblot analysis; assay type: cell-based
[6] = target: Mitogen-activated protein kinase; ERK1/ERK2 (Homo sapiens) (UniProt P27361+P28482); assay: Inhibition of ERK1/2 phosphorylation in human MDA-MB-231 cells at 5 uM after 24 hrs by immunoblot analysis; assay type: cell-based
MDA-MB-231 [7] = assay: Cytotoxicity against human MDA-MB-231 cells harboring active STAT3 assessed as decrease in cell viability up to 10 uM after 72 hrs by CyQuant dye based assay; assay type: functional
How it was run: (§3)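 Cells were grown in 96-well format and treated once with 0–10 μM compound for 72 h. Viable cells were quantified by CyQuant proliferation assay and plotted as % viability against concentration. Data are mean ± SD of three independent determinations.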

MDA-MB-468 = assay: Cytotoxicity against human MDA-MB-468 cells harboring active STAT3 assessed as decrease in cell viability up to 10 uM after 72 hrs by CyQuant dye based assay; assay type: functional; how it was run: as §3
MCF7 = assay: Cytotoxicity against human MCF7 cells assessed as decrease in cell viability up to 10 uM after 72 hrs by CyQuant dye based assay; assay type: functional; how it was run: as §3
MDA-MB-231 [8] = assay: Anticlonogenic activity against human MDA-MB-231 cells up to 3 uM after 4 hrs by crystal violet staining based assay; assay type: functional, cell-based
How it was run: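 Single-cell cultures of MDA-MB-231 cells were treated once and cultured until large colonies were visible. Colonies were then stained with crystal violet, counted and plotted.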

MDA-MB-231 [9] = assay: Antimigratory activity against human MDA-MB-231 cells at 8 uM after 22 to […] hrs by inverted fluorescence microscope; assay type: functional, cell-based
How it was run: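 Confluent MDA-MB-231 cultures were wounded and treated once with or without 8 μM compound. Migration into the denuded area was followed over 23 h and imaged. Controls received 0.05% DMSO.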

[10] = target: Signal transducer and activator of transcription 3 (Homo sapiens) (UniProt P40763); assay: Inhibition of STAT3 in human MDA-MB-231 cells assessed as reduction in p-STAT3(Y705) level at 5 uM after 1 to 24 hrs by immunoblot analysis; assay type: cell-based
[11] = target: Signal transducer and activator of transcription 3 (Homo sapiens) (UniProt P40763); assay: Inhibition of STAT3 in human MDA-MB-468 cells assessed as reduction in p-STAT3(Y705) level at 5 uM after 1 to 24 hrs by immunoblot analysis; assay type: cell-based
[12] = Solubility of the compound in PBS at pH 7.4; assay type: physicochemical; how it was run: as §1
[13] = Half life in human liver microsomes; assay type: ADME, microsome
[14] = Half life in mouse liver microsomes; assay type: ADME, microsome
[15] = target: Signal transducer and activator of transcription 3 (Mus musculus) (UniProt P42227); assay: (§4) Inhibition of STAT3 DNA binding activity in mouse NIH/3T3 nuclear extract preincubated for 30 mins followed by [32P]hSIE addition measured after 30 mins by electrophoretic mobility shift assay
How it was run: (§5)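 STAT3 DNA-binding was measured by EMSA using nuclear extracts of equal total protein from v-Src-transformed fibroblasts containing activated STAT3. Extracts were preincubated for 30 min with 0–100 μM compound, then incubated with radiolabeled hSIE probe.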

[16] = target: Signal transducer and activator of transcription 3 (Homo sapiens) (UniProt P40763); assay: Inhibition of STAT3 DNA binding activity in human MDA-MB-231 nuclear extract at 10 uM after 3 hrs by electrophoretic mobility shift assay
How it was run: (§6)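 MDA-MB-231 breast cancer cells were exposed to 10 μM compound for 1, 3 or 24 h. Nuclear extracts of equal total protein were then assayed for STAT3 DNA-binding by EMSA.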

[17] = target: Signal transducer and activator of transcription 3 (Homo sapiens) (UniProt P40763); assay: Inhibition of STAT3 DNA binding activity in human MDA-MB-231 nuclear extract at 10 uM after 1 hr by electrophoretic mobility shift assay; how it was run: as §6
[18] = target: Signal transducer and activator of transcription 3 (Homo sapiens) (UniProt P40763); assay: Inhibition of STAT3 DNA binding activity in human MDA-MB-231 nuclear extract at 10 uM after 24 hrs by electrophoretic mobility shift assay; how it was run: as §6
[19] = target: Signal transducer and activator of transcription 3 (Homo sapiens) (UniProt P40763); assay: Inhibition of STAT3 DNA binding activity in human MDA-MB-468 nuclear extract at 5 uM after 3 to 24 hrs by electrophoretic mobility shift assay; how it was run: as §2
[20] = target: Signal transducer and activator of transcription 3 (Homo sapiens) (UniProt P40763); assay: Inhibition of STAT3 in human C8161 cells assessed as reduction in p-STAT3(Y705) level at 10 to 20 uM after 1 to 3 hrs by immunoblot analysis; assay type: cell-based
[21] = target: Signal transducer and activator of transcription 3 (Homo sapiens) (UniProt P40763); assay: Inhibition of STAT3 in human 1205 Lu cells assessed as reduction in p-STAT3(Y705) level at 10 to 20 uM after 1 to 3 hrs by immunoblot analysis; assay type: cell-based
[22] = target: Signal transducer and activator of transcription 3 (Homo sapiens) (UniProt P40763); assay: Inhibition of STAT3 in human UACC-903 cells assessed as reduction in p-STAT3(Y705) level at 10 to 20 uM after 1 to 3 hrs by immunoblot analysis; assay type: cell-based
Homo sapiens [23] = species: Homo sapiens; assay: Cytotoxicity against human C8161 cells harboring active STAT3 assessed as decrease in cell viability up to 20 uM after 48 hrs by MTT assay; assay type: functional, cell-based
Homo sapiens [24] = species: Homo sapiens; assay: Cytotoxicity against human 1205 Lu cells harboring active STAT3 assessed as decrease in cell viability up to 20 uM after 48 hrs by MTT assay; assay type: functional, cell-based
Homo sapiens [25] = species: Homo sapiens; assay: Cytotoxicity against human C81-61 cells harboring active STAT3 assessed as decrease in cell viability up to 20 uM after 48 hrs by MTT assay; assay type: functional, cell-based
MDA-MB-231 [26] = assay: Cytotoxicity against human MDA-MB-231 cells harboring active STAT3 assessed as decrease in cell viability up to 5 uM after 72 hrs by trypan blue exclusion based phase-contrast microscopy; assay type: functional
[27] = Apparent permeability of the compound from apical to basolateral side in human Caco2 cells; assay type: ADME, cell-based; settings: Caco-2
[28] = Cytotoxicity against human AR7119 cells assessed as decrease in cell viability up to 20 uM after 48 hrs by MTT assay; assay type: cell-based
[29] = target: Signal transducer and activator of transcription 3 (Mus musculus, UniProt P42227); assay: as §4; how it was run: as §5
Chain of Signal transducer and activator of transcription 3 (P42227 whole entry): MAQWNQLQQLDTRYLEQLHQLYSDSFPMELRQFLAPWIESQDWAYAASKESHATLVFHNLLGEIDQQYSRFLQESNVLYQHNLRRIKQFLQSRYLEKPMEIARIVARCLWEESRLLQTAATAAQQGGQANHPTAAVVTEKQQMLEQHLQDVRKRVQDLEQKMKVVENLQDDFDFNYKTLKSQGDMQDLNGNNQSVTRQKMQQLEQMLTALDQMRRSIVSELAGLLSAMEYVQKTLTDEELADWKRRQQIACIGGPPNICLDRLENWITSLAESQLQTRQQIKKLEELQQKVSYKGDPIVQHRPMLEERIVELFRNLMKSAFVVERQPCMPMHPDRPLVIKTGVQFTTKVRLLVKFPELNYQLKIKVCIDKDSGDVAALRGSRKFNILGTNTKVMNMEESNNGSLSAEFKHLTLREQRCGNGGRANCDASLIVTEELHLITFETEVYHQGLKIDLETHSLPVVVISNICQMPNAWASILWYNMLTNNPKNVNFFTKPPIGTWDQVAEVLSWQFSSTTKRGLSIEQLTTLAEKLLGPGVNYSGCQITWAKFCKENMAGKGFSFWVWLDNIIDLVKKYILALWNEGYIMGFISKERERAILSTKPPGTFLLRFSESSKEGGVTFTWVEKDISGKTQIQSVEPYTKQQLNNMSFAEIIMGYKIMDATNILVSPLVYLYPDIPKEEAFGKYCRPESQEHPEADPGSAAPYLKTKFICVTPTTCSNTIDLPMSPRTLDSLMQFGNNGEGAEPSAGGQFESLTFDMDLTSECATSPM

Chain of Signal transducer and activator of transcription 3 (Homo sapiens) (P40763 whole entry): as the sequence (P42227 whole entry) above, with D760E counted along it
Chain of Signal transducer and activator of transcription 3 (Mus musculus) (P42227 whole entry): as the sequence (P42227 whole entry) above
Chain of Proto-oncogene tyrosine-protein kinase Src (Homo sapiens) (P12931 2-536 limits assumed): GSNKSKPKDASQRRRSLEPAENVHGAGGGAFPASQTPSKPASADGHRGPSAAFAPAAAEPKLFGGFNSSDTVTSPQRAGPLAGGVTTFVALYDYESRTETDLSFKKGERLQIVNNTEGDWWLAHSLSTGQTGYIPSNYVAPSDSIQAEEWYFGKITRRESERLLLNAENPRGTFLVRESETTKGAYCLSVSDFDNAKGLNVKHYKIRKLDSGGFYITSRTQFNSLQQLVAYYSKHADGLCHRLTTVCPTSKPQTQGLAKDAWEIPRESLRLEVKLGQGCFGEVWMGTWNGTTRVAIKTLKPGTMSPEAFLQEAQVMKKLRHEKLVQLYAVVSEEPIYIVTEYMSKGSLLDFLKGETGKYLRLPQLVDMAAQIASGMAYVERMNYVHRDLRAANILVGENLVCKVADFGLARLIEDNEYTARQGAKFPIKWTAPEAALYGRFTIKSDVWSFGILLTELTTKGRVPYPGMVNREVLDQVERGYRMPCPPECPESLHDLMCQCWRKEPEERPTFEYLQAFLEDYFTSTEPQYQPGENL
Chain of Tyrosine-protein kinase JAK2 (Homo sapiens) (O60674 whole entry): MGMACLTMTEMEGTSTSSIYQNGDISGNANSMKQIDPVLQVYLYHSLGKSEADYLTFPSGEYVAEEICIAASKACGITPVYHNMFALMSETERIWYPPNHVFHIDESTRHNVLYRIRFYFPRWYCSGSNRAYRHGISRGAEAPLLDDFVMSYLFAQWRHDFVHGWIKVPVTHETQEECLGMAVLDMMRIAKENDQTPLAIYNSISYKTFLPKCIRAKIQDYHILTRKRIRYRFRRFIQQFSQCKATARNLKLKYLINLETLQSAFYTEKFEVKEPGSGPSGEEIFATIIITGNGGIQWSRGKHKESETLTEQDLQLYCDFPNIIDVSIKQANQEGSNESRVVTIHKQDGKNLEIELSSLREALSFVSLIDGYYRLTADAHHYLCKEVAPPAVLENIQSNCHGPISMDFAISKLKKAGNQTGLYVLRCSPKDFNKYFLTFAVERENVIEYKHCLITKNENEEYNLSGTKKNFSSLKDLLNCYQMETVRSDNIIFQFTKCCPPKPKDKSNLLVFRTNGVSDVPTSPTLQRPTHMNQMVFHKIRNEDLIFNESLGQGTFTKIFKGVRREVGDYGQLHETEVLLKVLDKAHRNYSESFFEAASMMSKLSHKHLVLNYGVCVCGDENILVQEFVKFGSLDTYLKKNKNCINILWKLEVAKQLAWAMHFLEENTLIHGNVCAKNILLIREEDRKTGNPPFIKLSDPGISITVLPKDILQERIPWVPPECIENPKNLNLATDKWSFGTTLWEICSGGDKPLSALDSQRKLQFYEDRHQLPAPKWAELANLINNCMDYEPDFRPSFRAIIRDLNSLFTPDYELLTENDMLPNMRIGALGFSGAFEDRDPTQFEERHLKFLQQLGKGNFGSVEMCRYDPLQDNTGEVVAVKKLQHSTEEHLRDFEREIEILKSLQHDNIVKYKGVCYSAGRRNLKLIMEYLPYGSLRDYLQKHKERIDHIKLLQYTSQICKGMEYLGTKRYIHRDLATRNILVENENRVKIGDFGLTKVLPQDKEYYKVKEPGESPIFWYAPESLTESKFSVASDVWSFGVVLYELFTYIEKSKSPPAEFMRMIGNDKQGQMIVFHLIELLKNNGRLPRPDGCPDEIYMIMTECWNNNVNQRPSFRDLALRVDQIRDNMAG
Chain of Mitogen-activated protein kinase; ERK1/ERK2 (Homo sapiens) (P27361 whole entry, looked up): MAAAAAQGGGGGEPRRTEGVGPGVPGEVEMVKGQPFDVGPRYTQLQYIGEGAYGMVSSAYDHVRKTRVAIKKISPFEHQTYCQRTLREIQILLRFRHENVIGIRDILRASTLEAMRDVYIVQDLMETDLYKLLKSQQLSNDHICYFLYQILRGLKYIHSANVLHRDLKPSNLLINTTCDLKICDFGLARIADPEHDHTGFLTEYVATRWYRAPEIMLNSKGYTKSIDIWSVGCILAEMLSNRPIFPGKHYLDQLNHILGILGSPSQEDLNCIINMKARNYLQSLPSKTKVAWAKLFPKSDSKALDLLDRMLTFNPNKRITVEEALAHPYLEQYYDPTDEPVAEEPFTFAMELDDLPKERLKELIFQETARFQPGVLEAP
Chain of Mitogen-activated protein kinase; ERK1/ERK2 (Homo sapiens) (P28482 whole entry, looked up): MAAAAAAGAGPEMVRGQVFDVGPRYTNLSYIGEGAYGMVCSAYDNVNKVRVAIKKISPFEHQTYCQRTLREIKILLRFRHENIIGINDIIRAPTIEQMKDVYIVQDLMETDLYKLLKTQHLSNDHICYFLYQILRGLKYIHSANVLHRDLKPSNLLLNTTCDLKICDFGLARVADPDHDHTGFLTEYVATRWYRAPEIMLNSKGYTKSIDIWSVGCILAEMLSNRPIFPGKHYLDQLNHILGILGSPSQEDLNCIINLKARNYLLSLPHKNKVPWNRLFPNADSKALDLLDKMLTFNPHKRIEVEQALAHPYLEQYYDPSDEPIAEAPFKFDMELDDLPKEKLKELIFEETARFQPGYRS

C[C@H](C(=O)N(Cc1ccc(C2CCCCC2)cc1)c1ccc(C(=O)[O-])c(O)c1)N(C)S(=O)(=O)c1c(F)c(F)c(F)c(F)c1F.[Na+]
solubility [1]: 0.127 mg/mL

C[C@H](C(=O)N(Cc1ccc(C2CCCCC2)cc1)c1ccc(C(=O)O)cc1Cl)N(C)S(=O)(=O)c1c(F)c(F)c(F)c(F)c1F
inhibition [2]: Active
inhibition [3]: Active
inhibition [4]: inactive
inhibition [5]: inactive
inhibition [6]: inactive
Activity (MDA-MB-231 [7]): Active
Activity (MDA-MB-468): Active
Activity (MCF7): inactive
Activity (MDA-MB-231 [8]): Active
Activity (MDA-MB-231 [9]): Active

O=C(O)c1ccc(N(Cc2ccc(C3CCCCC3)cc2)C(=O)[C@H]2CCCN2S(=O)(=O)c2c(F)c(F)c(F)c(F)c2F)cc1O
p-STAT3(Y705) reduction (qualitative call) [10]: Active
inhibition [11]: Active
Activity (MDA-MB-231 [7]): Active
Activity (MDA-MB-468): Active
Activity (MCF7): inactive

CN(CC(=O)N(Cc1ccc(C2CCCCC2)cc1)c1ccc(C(=O)NO)cc1)S(=O)(=O)c1c(F)c(F)c(F)c(F)c1F
solubility [12]: 0.0003 mg/mL (≈ 0.48 µM)
solubility [1]: 0.074 mg/mL (≈ 118 µM)
half-life [13]: ≥ 17 min
half-life [14]: ≥ 17 min

C[C@H](C(=O)N(Cc1ccc(C2CCCCC2)cc1)c1ccc(C(=O)O)c(O)c1)N(C)S(=O)(=O)c1c(F)c(F)c(F)c(F)c1F [listing 1 of 2 here]
inhibition [15]: Active
inhibition [16]: Active
inhibition [17]: inactive
inhibition [18]: inactive
inhibition [19]: Active
p-STAT3(Y705) reduction (qualitative call) [10]: Active
inhibition [11]: Active
inhibition [20]: Active
inhibition [21]: Active
inhibition [22]: Active
Activity (Homo sapiens [23]): Active
Activity (Homo sapiens [24]): Active
Activity (Homo sapiens [25]): Active

C[C@H](C(=O)N(Cc1ccc(C2CCCCC2)cc1)c1ccc(C(=O)O)cc1F)N(C)S(=O)(=O)c1c(F)c(F)c(F)c(F)c1F
p-STAT3(Y705) reduction (qualitative call) [10]: Active
inhibition [11]: Active
Activity (MDA-MB-231 [7]): Active
Activity (MDA-MB-468): Active
Activity (MDA-MB-231 [26]): Active
Activity (MCF7): inactive

O=C([O-])c1ccc(N(Cc2ccc(C3CCOCC3)cc2)C(=O)[C@H]2CCCN2S(=O)(=O)c2c(F)c(F)c(F)c(F)c2F)cc1O.[Na+]
solubility [12]: 0.123 mg/mL
solubility [1]: 0.117 mg/mL
Papp A→B [27]: 2 nm/s

CN(CC(=O)N(Cc1ccc(C2CCCCC2)cc1)c1ccc(C(=O)O)cc1)S(=O)(=O)c1c(F)c(F)c(F)c(F)c1F
solubility [12]: 0.0076 mg/mL (≈ 12.4 µM)
solubility [1]: 0.014 mg/mL (≈ 22.9 µM)
half-life [13]: ≥ 17 min
half-life [14]: ≥ 17 min

O=C(O)c1ccc(N(Cc2ccc(C3CCCCC3)cc2)C(=O)[C@@H]2CCCN2S(=O)(=O)c2c(F)c(F)c(F)c(F)c2F)c(F)c1
half-life [13]: 54 min
half-life [14]: 26 min
Papp A→B [27]: 1 nm/s

C[C@H](C(=O)N(Cc1ccc(C2CCCCC2)cc1)c1ccc(C(=O)O)c(O)c1)N(C)S(=O)(=O)c1c(F)c(F)c(F)c(F)c1F [listing 2 of 2 here]
Activity [28]: Non-Toxic

Cc1cc(C(=O)O)ccc1N(Cc1ccc(C2CCCCC2)cc1)C(=O)CN(C)S(=O)(=O)c1c(F)c(F)c(F)c(F)c1F
inhibition [15]: inactive
inhibition [3]: Active
Activity (MDA-MB-231 [7]): Active
Activity (MDA-MB-468): Active
Activity (MCF7): inactive
Activity (MDA-MB-231 [8]): Active
Activity (MDA-MB-231 [9]): Active

C[C@@H](C(=O)N(Cc1ccc(C2CCCCC2)cc1)c1ccc(C(=O)O)c(O)c1)N(C)S(=O)(=O)c1c(F)c(F)c(F)c(F)c1F
inhibition [16]: Active
inhibition [17]: inactive
inhibition [18]: Active

CN(CC(=O)N(Cc1ccc(C2CCCCC2)cc1)c1ccc(C(=O)O)cc1Cl)S(=O)(=O)c1c(F)c(F)c(F)c(F)c1F
IC50 [29]: 8.6 to 14.4 µM
inhibition [3]: Active
Activity (MDA-MB-231 [7]): Active
Activity (MDA-MB-468): Active
Activity (MCF7): inactive
Activity (MDA-MB-231 [8]): Active
Activity (MDA-MB-231 [9]): Active
